Laboratory results published in ChEMBL document CHEMBL4765240, “Design, Synthesis, and Immunological Evaluation of a Multicomponent Construct Based on a Glycotripeptoid Core Comprising B and T Cell Epitopes and a Toll-like Receptor 7 Agonist That Elicits Potent Immune Responses” (J Med Chem, 2018).
Calls of active or inactive are those of the source. No cut-off for these calls is given here. Numbered stars: 1 amine (or outer) side, 2 acyl side, 3 side chain; on linkers, the order of the positions; unused ones are H or OH. Square brackets hold non-standard residues; d marks the D form. Peptide text beside a SMILES is read from it. * marks the point of attachment. X4 = O=C(CCN(CCCO[C@H]1O[C@H](CO)[C@@H](O)[C@H](O)[C@@H]1O)[*:1])[*:2]; X3 = COCCOc1nc(N)c2[nH]c(=O)n(Cc3ccc(C(=O)*)cc3)c2n1; X2 = O=C(CCCCCn1cc(CN[*:1])nn1)[*:2]; Ahx = NCCCCCC(=O)O

Experiments:
Bone marrow cell [1] = assay: Adjuvanted-antitumor vaccine activity in C57BL/6 mouse bone marrow derived cells assessed as induction of IL-12 production at 10^-4 to 10^1 ug/ml incubated for 48 hrs by ELISA; assay type: functional, cell-based; details: dose 0.0001-10 µg/ml
Procedure, shortened: (§1)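 BMDCs from C57BL/6 bone marrow grown 6 days in 2-ME/10% FCS RPMI with GM-CSF-containing supernatant, about 60−70% CD11c⁺CD11b⁺. 10⁵ cells incubated at 37 °C for 48 h with increasing compound concentrations. IL-12p40 and IL-6 measured in supernatants by ELISA.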

Bone marrow cell [2] = assay: Adjuvanted-antitumor vaccine activity in C57BL/6 mouse bone marrow derived cells assessed as induction of IL-6 production at 10^-4 to 10^1 ug/ml incubated for 48 hrs by ELISA; assay type: functional, cell-based; details: dose 0.0001-10 µg/ml; procedure, shortened: as §1
Mus musculus [3] = species on record: Mus musculus; assay: Immuno-adjuvant activity in C57BL/6 mouse assessed as antibody response to Tn3G7K by measuring serum IgG levels at 11 .7 nmol, ID at day 0 and day 21 and measured post second dose; assay type: functional, organism-based; details: time 21.0 day
Procedure, shortened: (§2)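 Female C57BL/6 mice, 6 weeks old, were immunized intradermally with 11.7 nmol on days 0 and 21, and sera were taken on day 28. IgG was measured by ELISA on plates coated at 1 μg/mL, with the biotinylated Tn peptide captured on streptavidin plates for 1 h at 37 °C. Serum dilution series were detected with anti-mouse IgG-HRP and OPD/H2O2, read at 492 nm. Titer is the log10 of the highest dilution giving twice the absorbance of naive serum at 1/100, reported as mean SD.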

Mus musculus [4] = species on record: Mus musculus; assay: Adjuvanted-antitumor vaccine activity in C57BL/6 mouse assessed as induction of OT2-T cell mediated IFNgamma production in lymph node at 1 ug/ml, ID incubated for 5 days by anti-IFNgamma staining based flow cytometry; assay type: functional, organism-based; details: dose 1.0 µg/ml, time 5.0 day
Mus musculus [5] = species on record: Mus musculus; assay: Immuno-adjuvant activity in C57BL/6 mouse assessed as antibody response to OVA peptide by measuring serum IgG levels at 11 .7 nmol, ID at day 0 and day 21 and measured post second dose; assay type: functional, organism-based; details: time 21.0 day
Mus musculus [6] = assay: Adjuvanted-antitumor vaccine activity in C57BL/6 mouse assessed as fold increase in OT-2 T cells in spleen at 11.7 nmol, ID coadministered with OT2-derived CD4+ T cell after 5 days […]; assay type: functional; details: for fold change (FC): time 5 day
Procedure, shortened: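 2 × 10⁵ OT-II CD4⁺ T cells (from OT-II Rag2 TCR-transgenic knockout mice) transferred into C57BL/6 mice (6−10 weeks, n = 3 per group), then intradermal immunization with 11.7 nmol per mouse. Spleen collected after 5 days; OT-II cells counted by flow cytometry with anti-CD4, anti-Vα2 and anti-Vβ5.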

Mus musculus [7] = species on record: Mus musculus; assay: Adjuvanted-antitumor vaccine activity in C57BL/6 mouse assessed as induction of OT2-T cell mediated IFNgamma production in lymph node at 11.7 nmol, ID incubated for 5 days by anti-IFNgamma staining based flow cytometry; assay type: functional, organism-based; details: time 5.0 day
Procedure, shortened: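 Lymph node cells taken at day 5, 5 × 10⁵ per well, restimulated 2 h at 37 °C with 50 μg/mL OVA 323−339 plus GolgiPlug. Fixed, permeabilized, stained with anti-CD4, anti-CD3 and anti-IFNγ; flow cytometry.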

Mus musculus [8] = species on record: Mus musculus; assay: Adjuvanted-antitumor vaccine activity in C57BL/6 mouse assessed as induction of OT2-T cell mediated IFNgamma production in splenocytes at 11.7 nmol, ID followed by stimulation with OVA(323 to 339) peptide after 48 hrs by ELISA; assay type: functional, organism-based
Procedure, shortened: (§3)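 OT-II CD4⁺ T cells (2 × 10⁵) transferred into C57BL/6 mice (n = 3 per group), then 11.7 nmol per mouse given intradermally. Splenocytes harvested at day 5, cultured at 5 × 10⁵ per well with or without OVA 323−339 (1 μg/mL) at 37 °C for 48 h. IFN-γ and IL-5 measured in supernatants by ELISA.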

Mus musculus [9] = species on record: Mus musculus; assay: Adjuvanted-antitumor vaccine activity in C57BL/6 mouse assessed as induction of OT2-T cell mediated IL-5 production in splenocytes at 11.7 nmol, ID followed by stimulation with OVA(323 to 339) peptide incubated for 48 hrs by ELISA; assay type: functional, organism-based; procedure, shortened: as §3
Mus musculus [10] = species on record: Mus musculus; assay: Immuno-adjuvant activity in C57BL/6 mouse assessed as antibody response to (2R,8R,11S,14R,20R)-14-(2-amino-2-oxoethyl)-20-((2S,5R,8S,11R,14S,17R,20S,23R,26S)-5,14-bis((1H-imidazol-5-yl)methyl)-36-(4-(22-(4-((6-amino-2-(2-methoxyethoxy)-8-oxo-7H-purin-9(8H)-yl)methyl)phenyl)-3,7,11,15,22-pentaoxo-6-(3-((2S,3S,4S,5S,6R)-3,4,5-trihydroxy-6-(hydroxymethyl)tetrahydro-2H-pyran-2-yloxy)propyl)-10,14-bis(3-((2S,3S,4S,5S,6S)-3,4,5-trihydroxy-6-(hydroxymethyl)tetrahydro-2H-pyran-2-yloxy)propyl)-2,6,10,14,21-pentaazadocosyl)-1H-1,2,3-triazol-1-yl)-23-(3-amino-3-oxopropyl)-29-sec-butyl-26-(hydroxymethyl)-17-isopropyl-2,8,11,20-tetramethyl-4,7,10,13,16,19,22,25,28,31-decaoxo-3,6,9,12,15,18,21,24,27,30-decaazahexatriacontanamido)-17-sec-butyl-11-(2-carboxyethyl)-2-(3-guanidinopropyl)-8-methyl-4,7,10,13,16,19-hexaoxo-3,6,9,12,15,18-hexaazatricosane-1,23-dioic acid by measuring serum IgG levels at 11 .7 nmol, ID at day 0 and day 21 and measured post second dose; assay type: functional, organism-based; procedure, shortened: as §2
Mus musculus [11] = species on record: Mus musculus; assay: Immuno-adjuvant activity in immunized-C57BL/6 mouse assessed as antibody recognition in sera against 21 at 11 .7 nmol, ID at day 1 and day 20 and measured post second dose on day 27; assay type: functional, organism-based
Procedure, shortened: (§4)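 C57BL/6 mice, n = 3 per group, received 11.7 nmol intradermally on days 1 and 20, and sera were taken on day 27. ELISA plates were coated at 1 μg/mL with the peptoid or the biotinylated Tn3G7K, the latter on streptavidin plates for 1 h at 37 °C. Serially diluted sera were detected with anti-mouse IgG-HRP and OPD, read at 492 nm. Log10 titer is the dilution giving twice the absorbance of 1/100 naive serum.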

Mus musculus [12] = species on record: Mus musculus; assay: Immuno-adjuvant activity in immunized-C57BL/6 mouse assessed as antibody recognition in sera against 22 at 11 .7 nmol, ID at day 1 and day 20 and measured post second dose on day 27; assay type: functional, organism-based; procedure, shortened: as §4
Mus musculus [13] = species on record: Mus musculus; assay: Immuno-adjuvant activity in immunized-C57BL/6 mouse assessed as antibody recognition in sera against Tn3G7K at 11 .7 nmol, ID at day 1 and day 20 and measured post second dose on day 27; assay type: functional, organism-based; procedure, shortened: as §4
Bone marrow cell [14] = assay: Adjuvanted-antitumor vaccine activity in C57BL/6 mouse bone marrow derived cells assessed as induction of T cell activation at 10^-4 to 10^1 ug/ml incubated for 3 days in presence of mouse OT2-derived CD4+ T cell by ELISA; details: dose 1.0 µg/ml, time 72.0 hrs
CD4+ve Th = assay: Cytotoxicity against OT2 mouse CD4-positive T cells xenografted in C57BL/6 mouse assessed as reduction in cell viability in splenocytes by flow cytometry analysis; assay type: cell-based; details: in vivo

Compound	Activity (Bone marrow cell [1])	Activity (Bone marrow cell [2])	Activity (Mus musculus [3])	Activity (Mus musculus [4])	Activity (Mus musculus [5])	fold change (FC) (Mus musculus [6])	Activity (Mus musculus [7])	Activity (Mus musculus [8])	Activity (Mus musculus [9])	Activity (Mus musculus [10])	Activity (Mus musculus [11])	Activity (Mus musculus [12])	Activity (Mus musculus [13])	Activity (Bone marrow cell [14])	Activity (Mus musculus [6]; time 5.0 day)	Activity (CD4+ve Th)
CC(=O)N[C@H]1[C@@H](OCCCNCCC(=O)N(CCCO[C@H]2O[C@H](CO)[C@H](O)[C@H](O)[C@H]2NC(C)=O)CCC(=O)N(CCCO[C@H]2O[C@H](CO)[C@H](O)[C@H](O)[C@H]2NC(C)=O)CCC(=O)OC(C)(C)C)O[C@H](CO)[C@H](O)[C@@H]1O	inactive	inactive														
COCCOc1nc(N)c2[nH]c(=O)n(Cc3ccc(C(=O)NCCCCCC(=O)N(CCCO[C@H]4O[C@H](CO)[C@H](O)[C@H](O)[C@H]4NC(C)=O)CCC(=O)N(CCCO[C@H]4O[C@H](CO)[C@H](O)[C@H](O)[C@H]4NC(C)=O)CCC(=O)N(CCCO[C@H]4O[C@H](CO)[C@H](O)[C@H](O)[C@H]4NC(C)=O)CCC(=O)OC(C)(C)C)cc3)c2n1	Active	Active	inactive	inactive	inactive											
COCCOc1nc(N)c2[nH]c(=O)n(Cc3ccc(C(=O)O)cc3)c2n1	inactive	inactive														
CC[C@H](C)[C@H](NC(=O)CCCCCn1cc(CNC(=O)CCN(CCCO[C@H]2O[C@H](CO)[C@H](O)[C@H](O)[C@H]2NC(C)=O)C(=O)CCN(CCCO[C@H]2O[C@H](CO)[C@H](O)[C@H](O)[C@H]2NC(C)=O)C(=O)CCN(CCCO[C@H]2O[C@H](CO)[C@H](O)[C@H](O)[C@H]2NC(C)=O)C(=O)CCCCCNC(=O)c2ccc(Cn3c(=O)[nH]c4c(N)nc(OCCOC)nc43)cc2)nn1)C(=O)N[C@@H](CO)C(=O)N[C@@H](CCC(N)=O)C(=O)N[C@@H](C)C(=O)N[C@H](C(=O)N[C@@H](Cc1cnc[nH]1)C(=O)N[C@@H](C)C(=O)N[C@@H](C)C(=O)N[C@@H](Cc1cnc[nH]1)C(=O)N[C@@H](C)C(=O)N[C@@H](CCC(=O)O)C(=O)N[C@H](C(=O)N[C@@H](CC(N)=O)C(=O)N[C@@H](CCC(=O)O)C(=O)N[C@@H](C)C(=O)NCC(=O)N[C@@H](CCCNC(=N)N)C(=O)O)[C@@H](C)CC)C(C)C (HELM PEPTIDE1{[COCCOc1nc(N)c2[nH]c(=O)n(Cc3ccc(C(=O)NCCCCCC(=O)N(CCCO[C@H]4O[C@H](CO)[C@H](O)[C@H](O)[C@H]4NC(C)=O)CCC(=O)N(CCCO[C@H]4O[C@H](CO)[C@H](O)[C@H](O)[C@H]4NC(C)=O)CCC(=O)N(CCCO[C@H]4O[C@H](CO)[C@H](O)[C@H](O)[C@H]4NC(C)=O)CCC(=O)[*:2])cc3)c2n1].[O=C(CCCCCn1cc(CN[*:1])nn1)[*:2]].I.S.Q.A.V.H.A.A.H.A.E.I.N.E.A.G.R}$$$$V2.0)	Active	Active	inactive		inactive	30	Active	Active	inactive	Active	Active	Active	inactive	Active		
CC[C@H](C)[C@H](NC(=O)CCCCCn1cc(CNC(=O)CCN(CCCO[C@H]2O[C@H](CO)[C@@H](O)[C@H](O)[C@@H]2O)C(=O)CCN(CCCO[C@H]2O[C@H](CO)[C@@H](O)[C@H](O)[C@@H]2O)C(=O)CCN(CCCO[C@H]2O[C@H](CO)[C@@H](O)[C@H](O)[C@@H]2O)C(=O)CCCCCNC(=O)c2ccc(Cn3c(=O)[nH]c4c(N)nc(OCCOC)nc43)cc2)nn1)C(=O)N[C@@H](CO)C(=O)N[C@@H](CCC(N)=O)C(=O)N[C@@H](C)C(=O)N[C@H](C(=O)N[C@@H](Cc1cnc[nH]1)C(=O)N[C@@H](C)C(=O)N[C@@H](C)C(=O)N[C@@H](Cc1cnc[nH]1)C(=O)N[C@@H](C)C(=O)N[C@@H](CCC(=O)O)C(=O)N[C@H](C(=O)N[C@@H](CC(N)=O)C(=O)N[C@@H](CCC(=O)O)C(=O)N[C@@H](C)C(=O)NCC(=O)N[C@@H](CCCNC(=N)N)C(=O)O)[C@@H](C)CC)C(C)C ({X3-Ahx}-[X4][X4][X4][X2]ISQAVHAAHAEINEAGR-OH)	Active	Active				30	Active	Active	inactive		Active	Active	inactive	Active		
CC[C@H](C)[C@H](N)C(=O)N[C@@H](CO)C(=O)N[C@@H](CCC(N)=O)C(=O)N[C@@H](C)C(=O)N[C@H](C(=O)N[C@@H](Cc1cnc[nH]1)C(=O)N[C@@H](C)C(=O)N[C@@H](C)C(=O)N[C@@H](Cc1cnc[nH]1)C(=O)N[C@@H](C)C(=O)N[C@@H](CCC(=O)O)C(=O)N[C@H](C(=O)N[C@@H](CC(N)=O)C(=O)N[C@@H](CCC(=O)O)C(=O)N[C@@H](C)C(=O)NCC(=O)N[C@@H](CCCNC(=N)N)C(=O)O)[C@@H](C)CC)C(C)C [ovalbumin peptide] (H-ISQAVHAAHAEINEAGR-OH)				inactive											inactive	Non-Toxic
